# Data: ChEMBL document CHEMBL1127085, “Derivatives of 2-(dipropylamino)tetralin: effect of the C8-substituent on the interaction with 5-HT1A receptors” (J Med Chem, 1993)
# Key:
# [1] = molecular target: T1, 5-hydroxytryptamine receptor 1A (Rattus norvegicus) (UniProt P19327); experiment: 5-HT (serotonin) turnover in rat hippocampus (p<0.05); type: functional, tissue-based
# T1 sequence (whole entry): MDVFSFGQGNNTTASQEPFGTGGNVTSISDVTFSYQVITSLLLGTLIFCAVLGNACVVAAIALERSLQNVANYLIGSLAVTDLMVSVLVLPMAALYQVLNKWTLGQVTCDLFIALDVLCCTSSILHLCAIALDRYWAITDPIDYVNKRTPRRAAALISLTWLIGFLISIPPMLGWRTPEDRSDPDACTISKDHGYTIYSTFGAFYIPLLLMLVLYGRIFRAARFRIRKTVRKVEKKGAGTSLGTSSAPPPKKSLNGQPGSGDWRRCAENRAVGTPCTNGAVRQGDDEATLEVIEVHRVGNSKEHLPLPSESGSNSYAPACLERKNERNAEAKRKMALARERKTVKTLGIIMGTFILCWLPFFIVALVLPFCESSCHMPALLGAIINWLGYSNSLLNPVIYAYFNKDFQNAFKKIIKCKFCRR
# Outline: (§1)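 Rats dosed sc (screening dose typically 32 µmol/kg, in 0.9% NaCl, 2 mL/kg); decapitated 5-10 min after the 30-min rating, […]. Hippocampus dissected and frozen. 5-HIAA/5-HT ratio measured by HPLC with electrochemical detection (+0.85 V) after perchloric acid homogenisation. Reported as percent of saline control, mean ± SEM, n = 4-6 per group; ANOVA with Tukey test.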
# [2] = molecular target: T2, 5-hydroxytryptamine receptor 1A (Rattus norvegicus, UniProt P19327); experiment: Binding affinity of 5-hydroxytryptamine 1A receptor using [3H]-8-OH-DPAT as radioligand.
# T2 sequence (P19327 whole entry): T1 sequence (whole entry)
# Outline: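 Membranes from cortex and hippocampus of male Sprague-Dawley rats, pooled from at least six rats, preincubated with 10 µM pargyline. Assay used 2 nM [3H]-8-OH-DPAT, test compound at 1-300 nM and 5 mg/mL tissue in 50 mM Tris-HCl with 4.0 mM CaCl2 and 5.7 mM ascorbate, pH 7.5. Incubated 10 min at 37 °C, filtered on GF/B, scintillation counted.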
# [3] = molecular target: T1, 5-hydroxytryptamine receptor 1A (Rattus norvegicus); experiment: Number of rats displaying the 5-HT syndrome or leaving the cage out of the number of rats tested; type: functional
# [4] = molecular target: T3, Dopamine receptor (Rattus norvegicus) (UniProt P25115+P19020+P30729+P18901+P61169); experiment: Effect of accumulation of DOPA in rat striatum at the dose of 32 umol/kg; type: functional, tissue-based
# Outline: (§2)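 Test compound given sc in 0.9% NaCl. NSD 1015 (287 µmol/kg sc) given 30 min later to inhibit aromatic L-amino acid decarboxylase; rats decapitated after a further 30 min. Hippocampus and striatum stored at -40 °C for up to 1 week. Perchloric acid homogenates with α-methyl-5-hydroxytryptophan internal standard; 5-HTP and DOPA measured by HPLC-EC. Percent of control, means ± SEM; ANOVA with Tukey test.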
# [5] = molecular target: T1, 5-hydroxytryptamine receptor 1A (Rattus norvegicus); experiment: Induction of clear-cut 5-HT motor syndrome in reserpine (5 mg/kg, sc) pretreated rats at the dose of 32 micro mol/kg; type: functional, organism-based
# [6] = molecular target: T1, 5-hydroxytryptamine receptor 1A (Rattus norvegicus); experiment: Effect of 5-HT accumulation in rat hippocampus at the dose of 32 umol/kg (p<0.01); type: functional, tissue-based; outline: as §2
# [7] = molecular target: T1, 5-hydroxytryptamine receptor 1A (Rattus norvegicus); experiment: Induction of clear-cut 5-HT motor syndrome in normal rats at the dose of 32 micro mol/kg; type: functional
# Rattus norvegicus [8] = experiment: Change in body temperature of rats upon administration after 30 minutes; type: functional
# Outline: (§3)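 Colonic temperature taken with an electrical thermometer probe 3.5 cm deep, before and 30 min after sc injection in saline. Change reported in °C as mean ± SEM; animal numbers as in the cage-leaving test. ANOVA with Tukey test.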
# [9] = molecular target: T3, Dopamine receptor (Rattus norvegicus); experiment: Dopamine (DA) turnover in rat corpus striatum; type: functional, tissue-based
# Outline: (§4)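 Rats given compound sc in 0.9% NaCl (screening dose typically 32 µmol/kg); decapitated about 30 min after dosing. Hippocampus and corpus striatum dissected and frozen. Perchloric acid homogenates analysed by HPLC with electrochemical detection. Turnover taken as 5-HIAA/5-HT or DOPAC/DA, expressed as percent of saline control. Means ± SEM; n = 5-7 controls, 4-6 treated. ANOVA with Tukey test.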
# Rattus norvegicus [10] = experiment: Induction of clear-cut 5-HT motor syndrome in reserpine (5 mg/Kg, sc) pretreated rats at the dose of 10 uM/Kg; type: functional
# Rattus norvegicus [11] = experiment: Induction of clear-cut 5-HT motor syndrome in reserpine (5 mg/Kg, sc) pretreated rats at the dose of 1 uM/Kg; type: functional
# [12] = molecular target: T1, 5-hydroxytryptamine receptor 1A (Rattus norvegicus); experiment: Induction of clear-cut 5-HT motor syndrome in reserpine (5 mg/Kg, sc) pretreated rats at the dose of 32 uM/Kg; type: functional, organism-based
# [13] = molecular target: T1, 5-hydroxytryptamine receptor 1A (Rattus norvegicus); experiment: 5-HT (serotonin) turnover in rat hippocampus; type: functional, tissue-based; outline: as §4
# Rattus norvegicus [14] = experiment: Induction of clear-cut 5-HT motor syndrome in normal rats at the dose of 10 uM/Kg; type: functional
# Rattus norvegicus [15] = experiment: Antagonistic effect on body temperature of rat induced by (R)-1 at the dose of 32 and 1.0 umol/kg of compound (R)-1; type: functional
# Outline: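 Compound (32 µmol/kg sc) or saline injected 10 min before (R)-8-OH-DPAT (1.0 µmol/kg sc). Colonic temperature taken before injection and 30 min later; result is the change from the preinjection value. One-way ANOVA with Tukey HSD test.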
# [16] = molecular target: T1, 5-hydroxytryptamine receptor 1A (Rattus norvegicus); experiment: Antagonistic effect on 5-HT syndrome or behavior of rat induced by (R)-1 at the dose of 32 and 1.0 umol/kg of compound (R)-1; type: functional
# Outline: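 Compound (32 µmol/kg sc) or saline injected 10 min before (R)-8-OH-DPAT (1.0 µmol/kg sc). Flat body posture, forepaw treading and hindlimb abduction scored during 30 min of observation. Results as number of rats showing the behaviour out of number tested; Fisher's exact probability test.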
# Rattus norvegicus [17] = experiment: Change in body temperature of rats upon administration after 30 minutes (p<0.01); type: functional; outline: as §3
# [18] = molecular target: T1, 5-hydroxytryptamine receptor 1A (Rattus norvegicus); experiment: 5-HT (serotonin) turnover in rat hippocampus (p<0.01); type: functional, tissue-based; outline: as §1
# Rattus norvegicus [19] = experiment: Effect of DOPA accumulation in rat striatum at the dose of 32 umol/kg (p<0.1); type: functional; outline: as §2
# Rattus norvegicus [20] = experiment: Induction of clear-cut 5-HT motor syndrome in normal rats at the dose of 1 uM/Kg; type: functional
# Rattus norvegicus [21] = experiment: Induction of clear-cut 5-HT motor syndrome in reserpine (5 mg/kg, sc) pretreated rats at the dose of 10 micro mol/kg; type: functional
# Rattus norvegicus [22] = experiment: Induction of clear-cut 5-HT motor syndrome in normal rats at the dose of 32 umol/kg; type: functional
# Rattus norvegicus [23] = organism: Rattus norvegicus; experiment: Dopamine (DA) turnover in rat corpus striatum (p<0.01); type: functional; outline: as §4
structure (smiles),measurement,setting,value
CCCN(CCC)[C@H]1CCc2cccc(CO)c2C1,Turnover,[1],75
same,Ki,[2],0.13 µM
same,No. of rats,[3],0
same,Accumulation,[4],101
same,Behavioral effect,[5],0
same,Accumulation,[6],58
same,Behavioral effect,[7],4
same,Temperature,Rattus norvegicus [8],-2.2
same,Turnover,[9],121
CCCN(CCC)[C@@H]1CCc2cccc(C#N)c2C1,Ki,[2],0.019 µM
same,Behavioral effect,Rattus norvegicus [10],3
CCCN(CCC)C1CCc2cccc(C(C)=O)c2C1 (racemic),Ki,[2],0.0009 µM
same,Behavioral effect,Rattus norvegicus [11],4
CCCCC(=O)c1cccc2c1CC(N(CCC)CCC)CC2 (racemic),Ki,[2],0.019 µM
same,Behavioral effect,[12],4
CCCN(CCC)C1CCc2cccc(-c3ccccc3)c2C1 (racemic),Ki,[2],0.012 µM
same,Behavioral effect,[5],0
CCCN(CCC)[C@H]1CCc2cccc(C(=O)OC)c2C1,No. of rats,[3],0
same,Turnover,[13],59
same,Behavioral effect,Rattus norvegicus [10],4
same,Behavioral effect,Rattus norvegicus [14],4
same,Temperature,Rattus norvegicus [8],-2.5
same,Turnover,[9],98
CCCN(CCC)[C@H]1CCc2cccc(C#N)c2C1,Ki,[2],0.037 µM
same,Behavioral effect,[12],4
CCCN(CCC)[C@@H]1CCc2cccc(-c3ccccc3)c2C1,No. of rats,[3],3
same,Temperature,Rattus norvegicus [15],-3.68
same,Behavioral effect,[5],0
same,Turnover,[13],98
same,Effect,[16],4
same,Temperature,Rattus norvegicus [17],0.3
same,Behavioral effect,[7],0
same,Turnover,[9],85
C#Cc1cccc2c1C[C@H](N(CCC)CCC)CC2,Ki,[2],0.022 µM
same,Turnover,[18],73
same,No. of rats,[3],0
same,Accumulation,[4],59
same,Behavioral effect,[5],4
same,Accumulation,[6],43
same,Temperature,Rattus norvegicus [17],-1.6
same,Behavioral effect,[7],4
same,Accumulation,Rattus norvegicus [19],50
same,Turnover,[9],78
CCCN(CCC)C1CCc2cccc(C(N)=O)c2C1 (racemic),Ki,[2],0.006 µM
same,Behavioral effect,[12],4
CCCN(CCC)[C@@H]1CCc2cccc(C(C)=O)c2C1,No. of rats,[3],0
same,Behavioral effect,Rattus norvegicus [20],4
same,Turnover,[13],68
same,Behavioral effect,Rattus norvegicus [11],4
same,Temperature,Rattus norvegicus [8],-2.8
same,Turnover,[9],106
CCCN(CCC)[C@H]1CCc2cccc(C)c2C1,No. of rats,[3],0
same,Accumulation,[4],119
same,Behavioral effect,[5],0
same,Accumulation,[6],64
same,Turnover,[13],79
same,Temperature,Rattus norvegicus [17],-2.3
same,Behavioral effect,[7],4
same,Turnover,[9],80
CCCN(CCC)[C@H]1CCc2cccc(C(C)=O)c2C1,No. of rats,[3],0
same,Behavioral effect,Rattus norvegicus [20],4
same,Turnover,[13],71
same,Behavioral effect,Rattus norvegicus [11],4
same,Temperature,Rattus norvegicus [8],-2.1
same,Turnover,[9],111
C#Cc1cccc2c1CC(N(CCC)CCC)CC2 (racemic),Ki,[2],0.004 µM
same,Behavioral effect,Rattus norvegicus [21],1
CCCN(CCC)[C@@H]1CCc2ccccc2C1,Turnover,[18],51
same,No. of rats,[3],4
same,Behavioral effect,Rattus norvegicus [22],4
same,Behavioral effect,[5],4
same,Temperature,Rattus norvegicus [17],-1.4
same,Turnover,Rattus norvegicus [23],77
